The results in this text go back to ChEMBL document CHEMBL1130167, “NMR-based discovery of lead inhibitors that block DNA binding of the human papillomavirus E2 protein” (J Med Chem, 1997).

Test [1] concerns the target Regulatory protein E2 (Human papillomavirus type 31). As to the kind of experiment: Dissociation constant after binding to human papillomavirus E2 DNA-binding domain (DBD) by observing the changes in [15N]-HSQC spectra.
The test system of a further test is Nucleic Acid. As to the kind of experiment: Compound was tested for inhibition activity against HPV-E2 DNA-binding domain (DBD) (human papillomavirus E2) binding to DNA. It counts as nucleic-acid assay. An outline of the steps: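 Filter-binding assay: binding reactions at room temperature for 10 min in binding buffer (20 mM Tris-HCl pH 7.5, 100 mM NaCl, 5 mM DTT, 1 mM EDTA, BSA) with 4 nM DNA and 400 nM E2 DBD. Compounds were added from DMSO stocks at various concentrations. Mixtures were filtered through nitrocellulose, washed with buffer lacking BSA and counted by scintillation. IC50 was read from concentration versus percent inhibition plots.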

pIC50, pKd: −log10 of the molar value. A value given as a limit tells only on which side of the number the result lay.

Usually pKd stands for −log10 of the Kd, conventionally taken in molar units. As usually defined, the pIC50 is the negative decadic logarithm of the IC50, by convention in mol/L. A lower pIC50 goes with a high IC50.

`O=C(O)c1ccc(-c2ccc(C(F)(F)F)cc2)cc1` gave a pKd in test [1] of 2.82.

`Nc1cccc(-c2ccc(C(=O)O)cc2)c1` had a pKd in test [1] of less than 2.00.

In turn, `O=C(O)c1ccc(-c2cc(C(F)(F)F)cc(C(F)(F)F)c2)cc1` showed a pKd in test [1] of less than 2.00.

On to `O=C(O)CCCCc1ccc(Oc2ccccc2)cc1`, for which the pKd in test [1] is 3.07.

In turn, `O=C(O)c1ccc(-c2cccc([N+](=O)[O-])c2)cc1` gave a pKd in test [1] of 2.05.

Turning to `O=C(O)c1ccc(-c2ccc(O)cc2)cc1`, the pKd in test [1] is less than 2.00.

Molecule `O=C(O)c1ccc(-c2cccc(F)c2)cc1` showed a pKd in test [1] of 2.80.

In test [1], `Cc1cccc(-c2ccc(C(=O)O)cc2)c1` gave a pKd of 2.72.

`O=C(O)c1ccc(-c2ccc(Oc3ccccc3)cc2)cc1` had a pKd in test [1] of 2.68.

As for `Cc1ccccc1-c1ccc(C(=O)O)cc1`, the pKd in test [1] was 2.57.

In turn, `COc1ccccc1-c1ccc(C(=O)O)cc1` showed a pKd in test [1] of 2.77.

Molecule `CN(C)c1ccc(-c2ccc(C(=O)O)cc2)cc1` had a pKd in test [1] of 2.17.

The molecule `O=C(O)Cc1cccc(Oc2ccccc2)c1` showed a pKd in test [1] of less than 2.00.

`O=C(O)CCc1ccc(Oc2ccccc2)cc1` gave a negative-log Kd (pKd) in test [1] of 2.64.

For the molecule `O=C(O)c1ccc(-c2ccc(Cl)c(Cl)c2)cc1`, in test [1], the pKd is 2.18.

For `O=C(O)c1ccc(-c2ccc(Cl)cc2Cl)cc1`, the pKd in test [1] is 2.46.

In turn, `O=C(O)c1ccc(-c2ccc([N+](=O)[O-])c(Cl)c2)cc1` gave a pKd in test [1] of less than 2.00.

In test [1], `CC(C)(C)c1ccc(-c2ccc(C(=O)O)cc2)cc1` gave a pKd of less than 2.00.

Molecule `O=C(O)c1ccc(-c2cc(Cl)cc(Cl)c2)cc1` had a pIC50 in the test with Nucleic Acid of 3.82. In test [1], this molecule showed a pKd of 4.22.

For the molecule `O=C(O)c1ccc(-c2ccccc2)cc1`, the pIC50 with Nucleic Acid was less than 3.00.

Consider `O=C(O)/C=C/C=C/c1ccc(Oc2ccccc2)cc1`, for which the pIC50 with Nucleic Acid was 4.12. Also, in test [1], the pKd was 3.46.

Molecule `COc1ccc(-c2ccc(C(=O)O)cc2)cc1` had a pKd in test [1] of 2.06.

Take `O=C(O)CCCc1ccc(Oc2ccccc2)cc1`: the pIC50 with Nucleic Acid was less than 3.00. For the same molecule, the pKd in test [1] was 2.72.

`O=C(O)c1ccc(-c2cccc(Cl)c2)cc1` showed a negative logarithm of the Kd (pKd) in test [1] of 2.92.

Turning to `O=C(O)c1ccc(-c2cccc(C(F)(F)F)c2)cc1`, the pKd in test [1] is 3.49.

With `O=C(O)/C=C/C=C/c1cccc(Oc2cc(Cl)cc(Cl)c2)c1`, the pIC50 with Nucleic Acid is 5.00.
